From ChEMBL document CHEMBL4028836, “Optimization of M4 positive allosteric modulators (PAMs): The discovery of VU0476406, a non-human primate in vivo tool compound for translational pharmacology” (Bioorg Med Chem Lett, 2017)

What was measured:
[1] = target: T1, Muscarinic acetylcholine receptor M4 (Homo sapiens, UniProt P08173); experiment: Positive allosteric modulation of human M4 receptor expressed in CHO cells coexpressing Gqi5 assessed as increase in acetylcholine-induced calcium mobilization; type: functional, cell-based; details: read-out: EC50
T1 sequence (P08173 whole entry): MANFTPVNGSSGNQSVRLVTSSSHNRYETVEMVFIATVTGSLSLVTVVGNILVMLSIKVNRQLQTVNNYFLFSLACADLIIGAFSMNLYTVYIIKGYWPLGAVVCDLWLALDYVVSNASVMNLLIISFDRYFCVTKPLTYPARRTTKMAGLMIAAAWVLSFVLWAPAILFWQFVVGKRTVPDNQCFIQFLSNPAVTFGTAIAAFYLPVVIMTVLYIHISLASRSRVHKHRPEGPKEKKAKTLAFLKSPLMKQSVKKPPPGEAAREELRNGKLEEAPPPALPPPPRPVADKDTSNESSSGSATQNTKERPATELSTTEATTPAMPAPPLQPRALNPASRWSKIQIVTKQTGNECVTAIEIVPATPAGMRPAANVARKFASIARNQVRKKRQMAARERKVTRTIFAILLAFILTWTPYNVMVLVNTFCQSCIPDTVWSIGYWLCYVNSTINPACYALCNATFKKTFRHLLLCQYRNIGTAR
Summary of the method: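 Calcium mobilization in CHO cells expressing hM4 with Gqi5. Compound added in presence of a fixed EC20 concentration of acetylcholine. Values are means of three independent experiments, each run in triplicate.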

Cytochrome P450 1A2 = target: T2, Cytochrome P450 1A2 (Homo sapiens, UniProt P05177); experiment: Inhibition of CYP1A2 (unknown origin); type: ADME
T2 sequence (P05177 whole entry): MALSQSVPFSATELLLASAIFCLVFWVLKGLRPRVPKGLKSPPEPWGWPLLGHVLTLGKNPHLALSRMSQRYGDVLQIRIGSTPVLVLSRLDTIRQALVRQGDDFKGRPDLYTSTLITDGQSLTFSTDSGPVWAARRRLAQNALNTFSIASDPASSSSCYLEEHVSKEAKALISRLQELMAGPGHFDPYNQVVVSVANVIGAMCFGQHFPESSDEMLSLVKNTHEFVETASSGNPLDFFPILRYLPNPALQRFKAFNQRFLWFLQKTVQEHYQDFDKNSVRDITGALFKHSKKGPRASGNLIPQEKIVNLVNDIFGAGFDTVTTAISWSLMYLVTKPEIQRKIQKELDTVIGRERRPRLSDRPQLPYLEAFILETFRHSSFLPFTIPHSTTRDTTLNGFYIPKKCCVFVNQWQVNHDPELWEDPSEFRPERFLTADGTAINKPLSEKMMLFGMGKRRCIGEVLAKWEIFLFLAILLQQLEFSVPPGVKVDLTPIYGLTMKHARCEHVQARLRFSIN

Cytochrome P450 2C9 = Cytochrome P450 2C9 (Homo sapiens, UniProt P11712); experiment: Inhibition of CYP2C9 (unknown origin); type: ADME
Cytochrome P450 2D6 = Cytochrome P450 2D6 (Homo sapiens, UniProt P10635); experiment: Inhibition of CYP2D6 (unknown origin); type: ADME
Cytochrome P450 3A4 = Cytochrome P450 3A4 (Homo sapiens, UniProt P08684); experiment: Inhibition of CYP3A4 (unknown origin); type: ADME
Rattus norvegicus [2] = experiment: Elimination half-life in Sprague-Dawley rat at 0.1 to 1 mg/kg, iv; type: ADME, organism-based; details: in vivo
Rattus norvegicus [3] = experiment: Volume of distribution at steady state […] in Sprague-Dawley rat at 0.1 to 1 mg/kg, iv; type: ADME, organism-based; details: in vivo
Summary of the method: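 IV pharmacokinetics in Sprague-Dawley rats at 0.1–1.0 mg/kg. CLp, elimination t½ and Vss derived.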

[4] = target: Muscarinic acetylcholine receptor M4 (Rattus norvegicus, UniProt P08485); experiment: Positive allosteric modulation of rat M4 receptor assessed as increase in acetylcholine-induced calcium mobilization; type: functional
Summary of the method: (§1)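 M4 PAM concentration-response curves measured by calcium mobilization at the stated species' receptor. Potency reported as EC50/pEC50 and efficacy as % of acetylcholine maximum.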

[5] = Positive allosteric modulation of dog M4 receptor assessed as increase in acetylcholine-induced calcium mobilization; set-up: species or system Canis lupus familiaris; summary of the method: as §1
[6] = target: Muscarinic acetylcholine receptor M3 (Homo sapiens, UniProt P20309); experiment: Activity at human M3 receptor
[7] = target: Muscarinic acetylcholine receptor M1 (Rattus norvegicus, UniProt P08482); experiment: Activity at rat M1 receptor
Salmonella typhimurium [8] = experiment: Mutagenicity in Salmonella typhimurium TA98 by mini-Ames test; type: toxicity; details: salmonella enterica subsp. enterica serovar typhimurium
Summary of the method: (§2)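 Mini-Ames mutagenicity assay in Salmonella typhimurium strains TA98 and TA100, run with and without S9 metabolic activation.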

Salmonella typhimurium [9] = experiment: Mutagenicity in Salmonella typhimurium TA100 in absence of S9 fraction by mini-Ames test; type: toxicity; details: salmonella enterica subsp. enterica serovar typhimurium; summary of the method: as §2
CYP2B6 = CYP2B6 (Homo sapiens, UniProt P20813); experiment: Induction of CYP2B6 in cryopreserved human hepatocytes measured after 48 hrs; type: ADME, cell-based
Summary of the method: (§3)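 Cryopreserved human hepatocytes incubated for 48 hr, with enzyme activity as read-out. Induction expressed as EC50 and Emax.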

CYP3A4 = CYP3A4 (Homo sapiens, UniProt P08684); experiment: Induction of CYP3A4 in cryopreserved human hepatocytes measured after 48 hrs; type: ADME, cell-based; summary of the method: as §3
[10] = Brain to plasma permeability coefficient, Kp of the compound in dog at 3 mg/kg, iv or po at 2 hrs post dose; type: ADME, organism-based, Canis lupus familiaris
Summary of the method: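 Dog terminal study, with brain, plasma and CSF collected at 2.0 hr. Brain:plasma Kp, Kp,uu and Ccsf:Cplasma,u were derived.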

[11] = Ratio of unbound brain to plasma concentration in dog at 3 mg/kg, iv or po at 2 hrs post dose; type: ADME, organism-based, Canis lupus familiaris
Summary of the method: (§4)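 CNS penetration in dog by terminal study at 2.0 hr. Brain:plasma Kp, Kp,uu and unbound CSF:plasma ratio determined.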

[12] = Ratio of unbound CSF to plasma concentration in dog at 3 mg/kg, iv or po at 2 hrs post dose; type: ADME, organism-based, Canis lupus familiaris; summary of the method: as §4
[13] = Drug metabolism in dog cryopreserved hepatocytes assessed as metabolite M1 formation; type: ADME, cell-based, Canis lupus familiaris, Hepatocyte
[14] = Drug metabolism in human cryopreserved hepatocytes assessed as metabolite M1 formation; type: ADME, cell-based, Hepatocyte
[15] = Drug metabolism in human cryopreserved hepatocytes assessed as metabolite M2 formation; type: ADME, cell-based, Hepatocyte
[16] = Drug metabolism in cynomolgus monkey cryopreserved hepatocytes assessed as metabolite M3 formation; type: ADME, cell-based, Macaca fascicularis, Hepatocyte
[17] = Drug metabolism in human cryopreserved hepatocytes assessed as metabolite M3 formation; type: ADME, cell-based, Hepatocyte
[18] = Drug metabolism in human cryopreserved hepatocytes assessed as metabolite M4 formation; type: ADME, cell-based, Hepatocyte
[19] = Drug metabolism in cynomolgus monkey cryopreserved hepatocytes assessed as metabolite M5 formation; type: ADME, cell-based, Macaca fascicularis, Hepatocyte
[20] = Drug metabolism in rat cryopreserved hepatocytes assessed as metabolite M6 formation; type: ADME, cell-based, Hepatocyte
[21] = Drug metabolism in human cryopreserved hepatocytes assessed as metabolite M6 formation; type: ADME, cell-based, Hepatocyte
[22] = Drug metabolism in dog cryopreserved hepatocytes assessed as metabolite M6 formation; type: ADME, cell-based, Canis lupus familiaris, Hepatocyte
[23] = Drug metabolism in human cryopreserved hepatocytes assessed as metabolite M7 formation; type: ADME, cell-based, Hepatocyte
[24] = Drug metabolism in cynomolgus monkey cryopreserved hepatocytes assessed as metabolite M8 formation; type: ADME, cell-based, Macaca fascicularis, Hepatocyte
[25] = Drug metabolism in human cryopreserved hepatocytes assessed as metabolite M8 formation; type: ADME, cell-based, Hepatocyte
[26] = Unbound plasma concentration in human; type: ADME, cell-free
[27] = Unbound plasma concentration in rat; type: ADME, cell-free

Chain of Muscarinic acetylcholine receptor M4 (Rattus norvegicus, UniProt P08485) (P08485 whole entry): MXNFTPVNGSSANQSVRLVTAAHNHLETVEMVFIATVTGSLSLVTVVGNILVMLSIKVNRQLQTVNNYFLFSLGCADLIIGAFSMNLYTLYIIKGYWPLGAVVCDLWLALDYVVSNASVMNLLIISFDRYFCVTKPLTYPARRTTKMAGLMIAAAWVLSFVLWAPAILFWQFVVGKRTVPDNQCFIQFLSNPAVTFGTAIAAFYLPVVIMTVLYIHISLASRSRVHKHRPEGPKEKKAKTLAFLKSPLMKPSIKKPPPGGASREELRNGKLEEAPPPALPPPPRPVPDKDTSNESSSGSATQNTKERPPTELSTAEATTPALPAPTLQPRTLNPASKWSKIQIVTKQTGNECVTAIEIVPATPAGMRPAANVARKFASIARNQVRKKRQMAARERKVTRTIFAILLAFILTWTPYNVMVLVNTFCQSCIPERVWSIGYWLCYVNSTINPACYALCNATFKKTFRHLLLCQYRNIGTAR
Chain of Muscarinic acetylcholine receptor M3 (P20309 whole entry): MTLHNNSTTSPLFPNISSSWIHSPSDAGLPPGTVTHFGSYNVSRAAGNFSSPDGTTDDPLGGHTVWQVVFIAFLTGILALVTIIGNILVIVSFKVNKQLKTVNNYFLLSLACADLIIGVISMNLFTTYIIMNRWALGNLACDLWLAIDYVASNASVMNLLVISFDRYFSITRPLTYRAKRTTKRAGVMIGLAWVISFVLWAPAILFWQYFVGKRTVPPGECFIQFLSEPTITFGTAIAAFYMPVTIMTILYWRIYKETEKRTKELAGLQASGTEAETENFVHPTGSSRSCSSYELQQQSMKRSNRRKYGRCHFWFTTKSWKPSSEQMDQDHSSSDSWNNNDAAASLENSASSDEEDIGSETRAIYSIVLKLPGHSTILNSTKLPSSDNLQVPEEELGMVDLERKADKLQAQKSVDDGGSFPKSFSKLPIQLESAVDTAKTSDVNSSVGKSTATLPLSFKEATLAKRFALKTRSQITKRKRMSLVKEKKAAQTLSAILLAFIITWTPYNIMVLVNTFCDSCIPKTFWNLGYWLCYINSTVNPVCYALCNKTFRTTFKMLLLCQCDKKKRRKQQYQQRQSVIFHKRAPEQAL
Chain of Cytochrome P450 2D6 (P10635 whole entry): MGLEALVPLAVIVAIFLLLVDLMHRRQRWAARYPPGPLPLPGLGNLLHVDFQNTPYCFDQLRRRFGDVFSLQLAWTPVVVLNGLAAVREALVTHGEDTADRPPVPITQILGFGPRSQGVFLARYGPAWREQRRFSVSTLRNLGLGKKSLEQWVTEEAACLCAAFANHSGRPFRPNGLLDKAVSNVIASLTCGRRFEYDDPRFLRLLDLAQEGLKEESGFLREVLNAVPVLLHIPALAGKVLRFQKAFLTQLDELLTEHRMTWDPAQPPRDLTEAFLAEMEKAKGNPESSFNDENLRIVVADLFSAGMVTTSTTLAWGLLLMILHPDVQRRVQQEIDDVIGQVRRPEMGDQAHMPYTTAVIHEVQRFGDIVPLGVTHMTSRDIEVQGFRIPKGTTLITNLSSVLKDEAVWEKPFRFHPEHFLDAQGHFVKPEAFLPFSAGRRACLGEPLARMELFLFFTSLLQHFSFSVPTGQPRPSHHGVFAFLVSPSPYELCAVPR
Chain of Muscarinic acetylcholine receptor M1 (P08482 whole entry): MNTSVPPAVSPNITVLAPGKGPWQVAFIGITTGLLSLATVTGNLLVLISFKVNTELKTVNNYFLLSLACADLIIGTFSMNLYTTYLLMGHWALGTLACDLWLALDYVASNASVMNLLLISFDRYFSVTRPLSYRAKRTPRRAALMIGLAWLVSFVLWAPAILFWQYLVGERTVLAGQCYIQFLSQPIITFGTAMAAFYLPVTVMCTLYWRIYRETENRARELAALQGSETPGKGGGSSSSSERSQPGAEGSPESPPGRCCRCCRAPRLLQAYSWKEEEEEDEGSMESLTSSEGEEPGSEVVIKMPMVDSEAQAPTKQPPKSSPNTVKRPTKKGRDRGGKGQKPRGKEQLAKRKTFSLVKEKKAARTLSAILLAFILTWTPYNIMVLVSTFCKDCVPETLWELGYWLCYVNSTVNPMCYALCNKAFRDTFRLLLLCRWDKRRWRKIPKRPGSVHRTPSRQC
Chain of CYP2B6 (P20813 whole entry): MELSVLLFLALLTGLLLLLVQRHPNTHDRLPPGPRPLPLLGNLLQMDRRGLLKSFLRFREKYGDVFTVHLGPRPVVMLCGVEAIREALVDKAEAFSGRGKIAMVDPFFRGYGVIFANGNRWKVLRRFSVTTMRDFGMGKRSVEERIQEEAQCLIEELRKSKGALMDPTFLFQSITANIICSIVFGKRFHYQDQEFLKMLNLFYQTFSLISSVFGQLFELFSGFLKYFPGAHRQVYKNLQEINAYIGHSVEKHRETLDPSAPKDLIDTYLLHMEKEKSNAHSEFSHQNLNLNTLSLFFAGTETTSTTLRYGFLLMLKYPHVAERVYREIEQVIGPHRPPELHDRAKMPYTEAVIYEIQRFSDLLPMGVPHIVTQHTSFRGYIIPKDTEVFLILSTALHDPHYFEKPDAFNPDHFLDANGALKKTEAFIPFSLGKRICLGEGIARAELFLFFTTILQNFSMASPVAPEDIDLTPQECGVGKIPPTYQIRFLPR
Chain of Cytochrome P450 2C9 (P11712 whole entry): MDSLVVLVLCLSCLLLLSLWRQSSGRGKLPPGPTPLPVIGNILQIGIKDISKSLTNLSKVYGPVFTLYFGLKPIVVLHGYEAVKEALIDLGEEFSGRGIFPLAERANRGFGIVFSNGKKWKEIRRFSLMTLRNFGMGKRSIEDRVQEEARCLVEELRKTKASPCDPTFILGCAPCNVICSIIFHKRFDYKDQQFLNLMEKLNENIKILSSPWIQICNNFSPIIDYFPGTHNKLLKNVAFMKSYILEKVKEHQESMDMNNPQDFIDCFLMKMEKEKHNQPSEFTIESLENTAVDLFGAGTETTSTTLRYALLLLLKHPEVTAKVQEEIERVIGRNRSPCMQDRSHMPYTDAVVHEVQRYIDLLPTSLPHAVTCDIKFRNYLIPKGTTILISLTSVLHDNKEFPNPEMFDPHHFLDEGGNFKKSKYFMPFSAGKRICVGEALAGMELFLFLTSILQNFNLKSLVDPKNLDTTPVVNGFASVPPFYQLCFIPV
Chain of Cytochrome P450 3A4 (P08684 whole entry): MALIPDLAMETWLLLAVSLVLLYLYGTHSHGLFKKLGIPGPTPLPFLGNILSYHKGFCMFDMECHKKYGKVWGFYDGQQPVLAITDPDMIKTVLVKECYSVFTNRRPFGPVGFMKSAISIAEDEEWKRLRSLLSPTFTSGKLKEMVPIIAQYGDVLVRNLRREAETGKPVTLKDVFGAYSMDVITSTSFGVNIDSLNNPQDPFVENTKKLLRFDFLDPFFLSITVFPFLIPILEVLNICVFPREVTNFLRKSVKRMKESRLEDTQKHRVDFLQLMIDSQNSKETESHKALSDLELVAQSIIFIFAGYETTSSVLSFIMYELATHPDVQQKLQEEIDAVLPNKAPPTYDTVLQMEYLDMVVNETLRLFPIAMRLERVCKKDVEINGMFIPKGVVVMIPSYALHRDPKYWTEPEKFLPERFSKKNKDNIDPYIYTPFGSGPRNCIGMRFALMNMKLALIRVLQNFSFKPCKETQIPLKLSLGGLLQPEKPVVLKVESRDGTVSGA
Chain of CYP3A4 (P08684 whole entry): as above

EC50 [1]: 91 nM
IC50 (Cytochrome P450 1A2): 11 µM
IC50 (Cytochrome P450 2C9): > 30 µM
IC50 (Cytochrome P450 2D6): 19 µM
IC50 (Cytochrome P450 3A4): > 30 µM
beta t1/2 (Rattus norvegicus [2]): 2.7 h
Vdss (Rattus norvegicus [3]): 0.34 L/kg
EC50 ([4]; read-out: EC50): 13.5 nM
EC50 ([4]; read-out: pEC50 (converted)): 11.7 nM
EC50 [5]: 111 nM
pEC50 [5]: 6.95
EC50 [6]: > 30 µM
EC50 [7]: > 30 µM
EC50 at 48 h (CYP2B6): > 50 µM
EC50 at 48 h (CYP3A4): > 50 µM
Kp [10]: 0.74
K(p,uu,brain) [11]: 2.6
Kp uu at 2 h [12]: 4.8
Drug metabolism [13]: Metabolite_Detected
Drug metabolism [14]: Metabolite_Detected
Drug metabolism [15]: Metabolite_Detected
Drug metabolism [16]: Metabolite_Detected
Drug metabolism [17]: Metabolite_Detected
Drug metabolism [18]: Metabolite_Detected
Drug metabolism [19]: Metabolite_Detected
Drug metabolism [20]: Metabolite_Detected
Drug metabolism [21]: Metabolite_Detected
Drug metabolism [22]: Metabolite_Detected
Drug metabolism [23]: Metabolite_Detected
Drug metabolism [24]: Metabolite_Detected
Drug metabolism [25]: Metabolite_Detected
fraction unbound [26]: 0.011
fraction unbound [27]: 0.002
Structure (SMILES): Cc1nnc2sc(C(=O)NCc3ccc(-c4cccnc4F)cc3)c(N)c2c1C
Activity (Salmonella typhimurium [8]): Non-Toxic
Activity (Salmonella typhimurium [9]): Non-Toxic
